Source: ChEMBL document CHEMBL1128270 (J Med Chem, 1995)

Assays:
[1] = target: T1, 5-hydroxytryptamine receptor 1A (Rattus norvegicus, UniProt P19327); experiment: In vitro binding affinity measured on serotonin 5-hydroxytryptamine 1A receptor using [3H]8-OH-DPAT as radioligand.
T1 sequence (P19327 whole entry): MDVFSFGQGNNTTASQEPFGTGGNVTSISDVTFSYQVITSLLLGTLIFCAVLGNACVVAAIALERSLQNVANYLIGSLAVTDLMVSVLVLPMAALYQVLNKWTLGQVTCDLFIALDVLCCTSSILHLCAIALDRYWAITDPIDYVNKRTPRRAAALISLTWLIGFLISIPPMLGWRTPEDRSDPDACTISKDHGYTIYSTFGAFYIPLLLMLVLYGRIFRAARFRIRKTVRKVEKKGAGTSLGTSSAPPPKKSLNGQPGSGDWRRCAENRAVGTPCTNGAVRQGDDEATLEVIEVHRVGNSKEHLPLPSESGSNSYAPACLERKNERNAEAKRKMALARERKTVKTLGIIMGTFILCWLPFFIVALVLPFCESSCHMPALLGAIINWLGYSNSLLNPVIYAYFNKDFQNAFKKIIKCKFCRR

[2] = test system: Dopamine D2 receptor and serotonin 1a receptor (Rattus norvegicus); experiment: Selectivity as the ratio of IC50 value against D-2 receptor to that of 5-hydroxytryptamine 1A receptor
[3] = target: T2, Adrenergic receptor alpha-1 (Rattus norvegicus, UniProt P15823+P23944+P43140); experiment: In vitro binding affinity measured on alpha-1 adrenergic receptor using [3H]prazosin as radioligand.; format: protein assay
T2 sequence (P15823 whole entry): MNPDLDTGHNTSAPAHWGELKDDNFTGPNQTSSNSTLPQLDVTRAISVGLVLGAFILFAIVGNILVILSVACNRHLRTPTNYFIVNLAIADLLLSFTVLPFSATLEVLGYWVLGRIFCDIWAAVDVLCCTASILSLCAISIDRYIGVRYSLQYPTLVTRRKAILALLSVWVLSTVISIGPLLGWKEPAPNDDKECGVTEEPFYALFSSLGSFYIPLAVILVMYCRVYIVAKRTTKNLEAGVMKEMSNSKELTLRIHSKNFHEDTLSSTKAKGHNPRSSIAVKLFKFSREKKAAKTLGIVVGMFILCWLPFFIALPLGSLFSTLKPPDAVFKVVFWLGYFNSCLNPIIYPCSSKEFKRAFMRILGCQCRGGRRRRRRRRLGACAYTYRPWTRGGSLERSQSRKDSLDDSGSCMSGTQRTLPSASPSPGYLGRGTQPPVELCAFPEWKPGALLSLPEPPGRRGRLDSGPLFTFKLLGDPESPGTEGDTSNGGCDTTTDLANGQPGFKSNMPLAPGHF
T2 sequence (P23944 whole entry): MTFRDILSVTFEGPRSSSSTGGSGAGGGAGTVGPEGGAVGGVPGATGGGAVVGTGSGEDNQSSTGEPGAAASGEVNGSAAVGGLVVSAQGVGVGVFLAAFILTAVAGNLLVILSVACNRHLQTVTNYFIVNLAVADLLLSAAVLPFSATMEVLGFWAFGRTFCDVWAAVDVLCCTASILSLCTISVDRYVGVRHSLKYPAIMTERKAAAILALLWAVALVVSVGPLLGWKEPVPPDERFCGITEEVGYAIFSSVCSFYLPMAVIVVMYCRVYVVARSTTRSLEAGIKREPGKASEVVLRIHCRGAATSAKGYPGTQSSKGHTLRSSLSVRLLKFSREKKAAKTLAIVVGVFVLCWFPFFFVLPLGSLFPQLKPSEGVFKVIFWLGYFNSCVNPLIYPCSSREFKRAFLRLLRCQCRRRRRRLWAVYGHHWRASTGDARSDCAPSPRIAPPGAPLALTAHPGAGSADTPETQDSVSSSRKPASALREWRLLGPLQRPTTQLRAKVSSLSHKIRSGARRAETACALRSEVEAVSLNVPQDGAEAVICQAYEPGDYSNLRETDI
T2 sequence (P43140 whole entry): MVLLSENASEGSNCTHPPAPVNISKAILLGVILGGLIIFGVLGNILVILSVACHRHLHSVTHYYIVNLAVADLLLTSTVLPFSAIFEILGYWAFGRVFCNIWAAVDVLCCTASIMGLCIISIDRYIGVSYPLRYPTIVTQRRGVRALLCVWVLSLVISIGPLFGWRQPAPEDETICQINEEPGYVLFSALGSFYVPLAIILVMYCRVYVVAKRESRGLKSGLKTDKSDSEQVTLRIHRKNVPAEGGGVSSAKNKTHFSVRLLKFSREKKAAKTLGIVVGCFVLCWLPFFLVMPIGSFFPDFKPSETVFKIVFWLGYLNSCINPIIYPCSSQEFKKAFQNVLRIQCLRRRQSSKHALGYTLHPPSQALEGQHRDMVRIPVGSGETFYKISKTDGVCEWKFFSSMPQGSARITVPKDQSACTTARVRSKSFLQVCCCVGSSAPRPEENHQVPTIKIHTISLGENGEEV

[4] = Selectivity as the ratio of IC50 value against alpha-1 receptor to that of 5-hydroxytryptamine 1A receptor
Outline: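 Ratio of the α1 IC50 to the 5-HT1A IC50 ([3H]-8-OH-DPAT, rat cortex). For α1, male Sprague-Dawley rat cortex membranes were prepared in 50 mM Tris-HCl pH 7.7 with 10 μM pargyline and 0.1% ascorbate.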

D(2) dopamine receptor = D(2) dopamine receptor (Rattus norvegicus, UniProt P61169); experiment: The compound was evaluated for the binding affinity towards Dopamine receptor D2 binding site using [3H]spiroperidol.
Chain of D(2) dopamine receptor (P61169 whole entry): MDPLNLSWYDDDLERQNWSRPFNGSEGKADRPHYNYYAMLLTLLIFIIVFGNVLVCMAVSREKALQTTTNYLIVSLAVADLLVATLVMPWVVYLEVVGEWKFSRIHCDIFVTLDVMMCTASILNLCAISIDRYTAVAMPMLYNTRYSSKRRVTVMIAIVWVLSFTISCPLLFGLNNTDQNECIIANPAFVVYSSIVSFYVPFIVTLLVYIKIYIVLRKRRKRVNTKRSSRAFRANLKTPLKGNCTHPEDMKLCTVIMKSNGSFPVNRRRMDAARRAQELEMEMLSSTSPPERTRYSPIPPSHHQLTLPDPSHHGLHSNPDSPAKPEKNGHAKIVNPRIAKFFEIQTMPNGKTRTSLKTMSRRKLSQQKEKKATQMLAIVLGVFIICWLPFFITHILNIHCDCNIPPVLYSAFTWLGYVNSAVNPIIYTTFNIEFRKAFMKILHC
Outline: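 IC50 came from 7–9 drug concentrations in triplicate, over 2–4 independent experiments, analysed with EBDA. Specific binding exceeded 75% of total.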

In the case of `COc1ccc2c(c1)C(NCCN1CCN(c3ccccc3OC)CC1)CCC2` (stereo not given), the IC50 [1] is reported as 40.3 nM, the Selectivity [2] is reported as 30 and the IC50 [3] is reported as 1960 nM. It also gave a Selectivity [4] of 49 and an IC50 (D(2) dopamine receptor) of 1200 nM.
